An excerpt weighted towards active compounds, which were near 1.5% of everything screened.
C-LANA FP: inhibitors of KSHV LANA C-terminal domain DNA binding. inhibition, % at 9 µM. MBP-C-LANA/FAM-LBS DNA binding, fluorescence polarization. hit rate 0.078% among 340,000;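 active = highest replicate inhibition at or above 60% at 9 µM, even if other replicates fall short; inactive = all replicates below 60% inhibition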;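 also: 0% = neutral control wells and 100% = 4 µM acridine orange control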
CaV13 ICDI inh: Primary screen for inhibitors of IQ motif and Ca2+-dependent inactivation inhibitor domain binding in CACNA1D, Förster resonance energy transfer in living cells, … | HEK cells, CFP/YFP FRET ICDI-IQ, plate reader, 10 min; percent FRET-ratio fall versus neutral wells | inhibition, % at 12.3 µM | hit rate 0.098% among 340,000 | AID 743397;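 active = mean replicate inhibition of at least 30% and at least 1% of replicates passing that level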;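 also: 0% = median of the neutral control wells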
CAL PDZ FP-1: blocks peptide binding to the human CAL PDZ domain; Q9HD26; purified CAL PDZ, TMR-peptide fluorescence polarization, 1 h; inhibition, % at 24.9 µM; hit rate 0.92% among 300,000; AID 602252;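 active = mean inhibition of at least 30% with at least half of replicates also reaching 30%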;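 also: 0% = DMSO neutral control and 100% = excess unlabeled competitor peptide PRC23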
Keap1 Nrf2 FP: disrupts human Keap1 binding to Nrf2 peptide; Q14145; Keap1 Kelch-Nrf2 peptide fluorescence polarization, 1536-well; inhibition, % at 9.4 µM; hit rate 0.15% among 340,000; in the data active = inhibition above about 12%;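 also: human Keap1 Kelch domain with fluorescein labeled Nrf2 9mer peptide probe; 0% = neutral control wells and 100% = peptide positive control; higher means more block of Keap1 binding to Nrf2 peptide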
Target sequence (Q14145 whole entry, looked up, the tested form may be a part): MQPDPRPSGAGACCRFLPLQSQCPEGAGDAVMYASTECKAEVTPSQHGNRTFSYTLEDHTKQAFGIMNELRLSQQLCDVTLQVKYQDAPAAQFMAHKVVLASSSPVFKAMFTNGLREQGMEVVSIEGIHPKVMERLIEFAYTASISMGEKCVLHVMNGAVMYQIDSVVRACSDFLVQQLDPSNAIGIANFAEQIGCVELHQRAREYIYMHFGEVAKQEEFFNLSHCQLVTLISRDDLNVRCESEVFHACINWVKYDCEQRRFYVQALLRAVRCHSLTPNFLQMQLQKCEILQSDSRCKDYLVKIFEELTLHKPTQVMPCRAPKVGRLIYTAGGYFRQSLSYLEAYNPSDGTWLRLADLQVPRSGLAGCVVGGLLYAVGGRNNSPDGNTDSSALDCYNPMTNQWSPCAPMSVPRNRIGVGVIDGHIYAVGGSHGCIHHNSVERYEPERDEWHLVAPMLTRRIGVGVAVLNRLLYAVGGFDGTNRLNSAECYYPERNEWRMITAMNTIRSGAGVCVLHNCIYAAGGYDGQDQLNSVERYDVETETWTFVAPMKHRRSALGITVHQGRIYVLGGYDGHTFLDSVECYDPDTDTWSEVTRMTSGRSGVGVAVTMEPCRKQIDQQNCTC
LANA-H2A inh: blocks KSHV LANA binding to histone H2A/H2B. cell-free LANA-H2A/H2B peptide, fluorescence polarization. Q9QR71. inhibition, % (test concentration not listed). hit rate 0.6% among 320,000; in the data active = inhibition mostly above about 10%, no sharp cut-off; inactive = mostly below about 6.7%
CAL PDZ FP-2: inhibitors of human CAL PDZ peptide binding; Q9HD26; purified CAL PDZ, TMR-peptide fluorescence polarization, 1 h; inhibition, % at 20 µM; hit rate 0.02% among 330,000; AID 504414;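 active = highest replicate inhibition of at least 40%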;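 also: plate controls were DMSO neutral control wells for no effect and unlabeled competitor peptide control wells for full effect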
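System: tagged CAL PDZ domain. Schedule: 1 h room-temperature incubation prior to read. Signal: fluorescence polarization (mP). Measure: percent inhibition from loss of millipolarization.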
* hit, by the source's call; . = no result shown.

SMILES	C-LANA FP	CaV13 ICDI inh	CAL PDZ FP-1	Keap1 Nrf2 FP	LANA-H2A inh	CAL PDZ FP-2
CCN1C/C(=C/c2cccs2)c2nc3ccccc3c(C(=O)O)c2C1	8	-20	3	0	11*	0
OCCC1CN(Cc2ccc3cc(Cl)ccc3n2)CCN1Cc1ccsc1 (centres undefined)	0	-3	72*	-6	1	-1
Clc1cccc2c1CCN(Cc1nc(-c3cnccn3)no1)C2	0	-7	56*	-7	-365	.
C=CCN1C(=O)c2n[nH]c(COC)c2C1c1ccc(F)cc1 (centres undefined)	.	-5	.	.	.	.
CC1CCC2(CC1)NC(=O)N(CC(=O)NC1CCCCC1C)C2=O (centres undefined)	2	-7	33*	0	0	1
O=C1CSC(=S)N1Nc1ccccc1	-1	-6	53*	-2	.	28
COc1ccc(OC)c(-n2c(-c3cnccn3)n[nH]c2=S)c1	0	-6	0	-3	4	-1
COc1cccc(S(=O)(=O)NCc2ccc(C(=O)Nc3ccc(C)cc3)cc2)c1	1	-5	-1	-4	0	0
CN1CCN(c2ccccc2NC(=O)c2ccc(N3CCCC3)c([N+](=O)[O-])c2)CC1	2	-4	43*	6	-2	58*
Cc1cc(F)c(F)cc1C(=O)N1CCCC1	0	-5	53*	-2	0	0
CC(C(=O)NCC1CCCO1)N1C(=O)C2C3CC(C(Br)C3Br)C2C1=O (centres undefined)	0	-5	109*	-5	-3	1
Cc1ccc(N(CC(=O)N2CCCCCC2)S(C)(=O)=O)c(C)c1	.	-11	.	.	.	.
O=C(CC1CCCC1)N[C@H](C(=O)N1CCC[C@H]1C(=O)NC1CCCC1)c1ccccc1	.	-3	.	.	.	.
COc1cc(CC(=O)NC2CCCc3ccccc32)cc(OC)c1OC (centres undefined)	-2	-2	43*	0	3	-1
COc1ccc(C(=O)Nc2ccccc2C(=O)Nc2ccccn2)cc1	-1	-5	-5	-5	8	-3
COc1ccc(CCN2CC(C(=O)NCC3(O)CCCCC3)CCC2=O)cc1 (centres undefined)	0	-6	-3	-3	1	-2
CC1Cc2ccccc2N1C(=O)COC(=O)c1cccc(Br)c1 (centres undefined)	-1	-13	182*	-1	-2	-2
CCS(=O)(=O)CCn1c([N+](=O)[O-])cnc1C	2	-5	-4	-7	11*	-1
CCC(c1nc2ccccc2[nH]1)n1c(C)nc2ccccc21 (centres undefined)	.	-9	.	.	.	.
CC(=O)N1CCN(c2ccc(N3CCN(Cc4ccccc4)[C@H](C)C3)c(C)c2)[C@H](C)C1	.	-7	.	.	.	.
CCC(C)c1ccccc1NC(=O)COC(=O)CCc1cc(OC)c(OC)c(OC)c1 (centres undefined)	3	-5	83*	-4	-1	-1
CCCCc1c(-c2ccccc2OC)ncn1Cc1ccc(C)cc1	.	-9	.	.	.	.
O=C1C=C(c2ccccc2)C(c2ccccc2)C1 (centres undefined)	1	-2	.	-1	.	48*
CCOC(=O)N1CCN(C(=O)C[C@H]2C[C@@]3(C(=O)OC)C(=C[C@H](COCc4ccccc4)O[C@@H]3C)N(Cc3ccc4c(c3)OCO4)C2=O)CC1	.	-9	.	.	.	.
COc1ccc(CCN(C)C(=O)c2c(C)nn(CC(C)C)c2Cl)cc1OC	-1	-2	104*	0	5	-1
CCOC(=O)c1sc(-c2ccc(Cl)cc2Cl)nc1O	1	-20	49*	-4	1	0
O=C(O)c1ccc(Cl)c(S(=O)(=O)Nc2ccc(S(=O)(=O)N3CCCC3)cc2)c1	-3	-3	-5	2	-2	-1
COc1ccc(OC(=O)N2CCOCC2)cc1	0	-2	-11	2	4	0
